Source: PubChem
SKN-1 block: suppressors of acrylamide-induced Pgst-4::GFP reporter in worms, primary screen, SKN-1 inhibitor project, whole organism, uHTS, GFP/RFP fluorescence ratio, strain VP596; AID 624304, 2012; 360,000 compounds, 0.49% hits; inhibition, % at 21.8 µM; C. elegans VP596 Pgst-4::GFP/RFP ratio, 24 h;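 active = interference check ratio from 0.5 to 1.5 plus GFP to RFP signal ratio inhibition reaching or exceeding a fixed threshold, cut at about 30% in these data, passing the limit was not always enough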
Rpn11 inh: Rpn11 (PSMD14) deubiquitinase inhibitors, primary screen, biochemical, fluorescence polarization, uHTS; 26S proteasome non-ATPase regulatory subunit 14 (Homo sapiens), O00487; human 26S proteasome, Ub4-pepOG fluorescence polarization; 20S core pre-blocked with epoxomicin; inhibition, % at 20 µM; 360,000 compounds, 0.59% hits;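 active = inhibition at 20 µM, scaled to each plate's controls, above about 33%, limit read from the data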
MT1-MMP act inh: blockers of MT1-MMP proenzyme processing, primary screen, HT1080 RFP-PRO-GFP cells, GFP/RFP fluorescence; GFP/RFP ratio change, % at 20 µM; Matrix metalloproteinase-14 (Homo sapiens), P50281; GFP/RFP ratio fluorescence, overnight; percent of plate control window, DMSO zero; 360,000 compounds, 0.061% hits;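 active = GFP/RFP ratio change of at least 30% with cell ATP level not reduced by more than half and red fluorescence within 50% of control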
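Material – HT1080 RFP-PRO-GFP cells · Control set – DMSO wells and RFP-L50D-GFP cells · Incubation – overnight cell settling, then overnight compound exposure, 37 °C, 5% CO2 · Compound dosing – single-point 20 µM compound, 1% DMSO · Read-out – GFP/RFP fluorescence ratio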
CSN inh: inhibitors of CSN-mediated cullin deneddylation, primary screen, biochemical, fluorescence polarization, uHTS | COP9 signalosome complex subunit 5 (Homo sapiens), Q92905 | Purified CSN, SCF-Nedd8-OG deneddylation | inhibition, % at 12.5 µM | 360,000 compounds, 0.38% hits | AID 651999, 2013;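 active = pattern-corrected inhibition above about 35%, with an unprinted fluorescence ratio check between 0.5 and 1.5, limit read from the data, passing the limit was not always enough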;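 also: 0% = enzyme with substrate and 100% = substrate without enzyme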
Target sequence (Q92905 whole entry, looked up, one chain of several): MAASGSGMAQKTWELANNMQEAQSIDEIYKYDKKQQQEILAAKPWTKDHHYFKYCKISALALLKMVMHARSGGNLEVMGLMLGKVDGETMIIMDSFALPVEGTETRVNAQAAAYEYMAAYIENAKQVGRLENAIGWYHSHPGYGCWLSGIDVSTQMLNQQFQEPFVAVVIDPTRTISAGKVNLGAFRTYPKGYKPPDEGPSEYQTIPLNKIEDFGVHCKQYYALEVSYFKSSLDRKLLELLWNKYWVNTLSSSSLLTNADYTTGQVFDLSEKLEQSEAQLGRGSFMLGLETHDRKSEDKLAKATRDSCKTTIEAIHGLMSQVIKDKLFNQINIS
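Assay system: purified human Csn5 enzyme expressed in HEK293T cells; Input: 0.24 nM Csn5 enzyme, final concentration; Reagent: 10 nM SCFSkp2-Nedd8OG; Compound dosing: 12.5 µM single point; Times: reaction 90 min, room temperature; Technique: fluorescence polarization readout.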
DNMT1 block: human DNMT1 methyltransferase inhibitors, primary screen, biochemical, molecular beacon, fluorescence, HinP1I cleavage, uHTS | 360,000 compounds, 0.83% hits | inhibition (reported as % activation of signal), % at 10 µM | DNA (cytosine-5)-methyltransferase 1 (Homo sapiens), P26358; in the data active = inhibition above about 50%
SUMO1-SIM PPI: modulators of SUMO1 protein-protein interactions, primary screen, biochemical, uHTS. SUMO1 binding to a labelled peptide, TR-FRET, 1 h. AID 602429, 2012. 360,000 compounds, 0.33% hits. inhibition, % at 20 µM; in the data active = inhibition above about 37%
Target sequence (P63165 whole entry, looked up): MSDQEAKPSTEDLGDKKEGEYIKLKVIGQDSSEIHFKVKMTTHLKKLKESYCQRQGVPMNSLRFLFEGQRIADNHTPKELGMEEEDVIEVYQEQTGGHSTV
Numbers without * were called inactive; / = no result given. Shown are actives, neighbours in structure and some others; about 2.3% of the full set was active somewhere.

SMILES	SKN-1 block	Rpn11 inh	MT1-MMP act inh	CSN inh	DNMT1 block	SUMO1-SIM PPI
Cc1cnc(NC(=O)CC(C)c2ccccc2)s1 (stereo unspecified)	35.1*	-8.8	-6.0	-0.1	0.8	0.6
Cc1ccc(NC(=O)CN2C(=O)N/C(=C/c3cccn3-c3ccc(C(=O)O)cc3)C2=O)cc1	-1.0	/	-4.9	28.8	106.8*	49.4*
CCOC(=O)[C@]12CCC=C1N(Cc1ccc(Cl)cc1Cl)C(=O)[C@H](CC(=O)N1CCSCC1)C2	5.3	/	-2.0	-1.6	/	6.4
Cc1cccc(NC(=O)CNC(=O)Cn2ncc(Cl)c(Cl)c2=O)c1C	-2.0	-9.6	-13.1	15.8	83.2*	10.9
O=C(/C=C/c1ccccc1)Nn1cnnc1	35.2*	1.0	1.1	0.9	8.9	-4.3
COc1cc2nc(C3CC3)n(NC(=O)c3ccc(F)cc3)c(=O)c2cc1OC	1.1	1.7	-2.0	1.7	-2.5	3.9
CC(=O)c1ccc(OCc2cc(C(=O)NC(C)c3cnn(C)c3)no2)cc1 (stereo unspecified)	13.5	-3.0	-2.7	2.0	-2.1	-0.1
CCC/C=C/c1ccc(CN2C(C)C(=O)N(Cc3cn(CCC4OCCO4)nn3)CCS2(=O)=O)cc1 (stereo unspecified)	3.5	6.6	3.5	2.3	9.4	-3.9
CCCCn1nc(C(=O)NC2CCCCC2)c2ccccc2c1=O	4.2	9.3	-2.7	-7.1	-2.1	-3.9
C=CCn1c(=O)/c(=C/c2ccc(Cl)cc2)s/c1=C(/C#N)c1nnc2n1CCCCC2	7.3	3.1	8.0	2.2	0.7	2.5
CCCC1=NN2C(=N)/C(=C\c3cc(C)n(-c4cccc(C)c4)c3C)C(=O)N=C2S1	11.1	12.7	-20.8	2.0	55.5*	-2.5
FC(F)(F)C1=CC(c2ccc(Cl)cc2)=NCCN1	36.1*	8.3	2.5	3.4	-2.9	-8.6
CC1=CCC[C@@H]2[C@]3(CC/C(=C/CO)CO)CO[C@@]2(C1)[C@@H](O)C[C@H]3C	12.2	6.8	-3.7	2.9	-5.5	-2.0
CCCC(C)C(=O)Nc1nc(C)c(-c2csc(Nc3cc(Cl)ccc3C)n2)s1 (stereo unspecified)	10.2	6.3	2.2	2.9	-27.9	77.6*
Cc1ccc(C)c(NC(=O)c2sc(Cl)nc2-c2ccccc2)c1	48.4*	8.2	0.1	-2.3	-2.7	0.3
Cc1cc(=O)oc2cc(OCc3ccc(C(=O)OCC(=O)NC4CCS(=O)(=O)C4)cc3)ccc12 (stereo unspecified)	1.6	-3.0	-0.5	8.6	19.6	56.9*
Cc1c(NC(=O)CSc2ccc3c(c2)OCCO3)c(=O)n(-c2ccccc2)n1C	44.0*	5.7	0.4	2.8	9.3	2.1
c1cc(CNc2ccc3c(c2)OCO3)ccn1	36.9*	-39.2	-10.7	-12.1	-21.1	-2.6
O=C(c1cc(COc2ccc(F)cc2Cl)on1)N1CCCCCC1	38.2*	-3.3	1.1	-2.0	-4.0	-0.7
COCCNC(=O)C1CCCN(C(=O)c2ccc(SC(F)(F)F)cc2)CC1 (stereo unspecified)	6.8	1.8	2.3	0.4	5.1	-3.1
Cc1occc(=O)c1OC(=O)Nc1ccc(Cl)c(Cl)c1	7.2	41.5*	-20.7	-13.3	-4.0	0.6
CCOc1ccc(C(=O)c2ccccc2C(=O)O)cc1OCC	-0.7	6.3	0.8	56.8*	-4.8	10.0
COc1ccccc1-c1cnc(C(O)c2ccc(C)cc2)[nH]1 (stereo unspecified)	-8.3	-4.1	2.9	-4.7	1.2	1.7
COCCN=c1scc(-c2ccco2)n1/N=C/c1ccc(O)c(O)c1O	7.7	3.8	-0.6	36.7	69.8*	19.4
Cc1nc(NC(=O)c2cccs2)ccc1Br	36.2*	-3.4	0.1	-7.7	8.3	-0.4
SMILES	SKN-1 block	Rpn11 inh	MT1-MMP act inh	CSN inh	DNMT1 block	SUMO1-SIM PPI
CCOc1ccc2nc(SCC(=O)NC(=O)NCc3ccco3)sc2c1	27.2	6.8	1.3	3.3	-6.5	2.4
CC(C)C1N=C(c2ccc3c(c2)OCO3)CC(c2ccccc2O)N1 (stereo unspecified)	6.2	-7.8	-6.2	0.8	-1.0	-4.7
c1ccc(-c2nnc(-c3ccco3)o2)cc1	21.3	1.2	0.9	-1.1	10.1	-0.6
CCOC(=O)C1=CCN(S(=O)(=O)c2ccc(C)cc2)C1c1cccc(C)c1 (stereo unspecified)	12.7	-0.8	0.0	2.0	-2.3	2.3
c1ccc(Oc2nc(N3CCOCC3)nc(N3CCOCC3)n2)cc1	-18.7	4.7	-2.9	-7.8	-3.6	0.7
Cc1cc(N/N=C/c2ccccc2O)nc(-c2ccccc2O)n1	15.4	1.9	8.5	-1.8	2.1	42.3*
CC1=C(C(=O)N(C(C)C)C(C)C)CC(CC(=O)NCC2CCCCC2)C(=O)N1Cc1ccc(C(C)(C)C)cc1 (stereo unspecified)	-2.4	/	-12.0	-1.7	/	-0.1
CCN(CC)C(=O)c1sc2nc(-c3cccs3)cc(-c3ccc(Cl)cc3)c2c1N	26.7	37.0*	-37.9	2.1	-0.8	-11.5
COc1ccc2c(c1O)Cc1ccccc1C2=O	6.8	23.0	35.2*	-12.3	-24.1	55.0*
CC(=O)c1cccc(NC(=O)N2CCCC2C(=O)Nc2cccc(C)c2)c1 (stereo unspecified)	0.7	-0.5	6.7	-0.3	3.5	-2.4
CN(Cc1ccccc1)C(=O)C(=O)c1ccccc1	-4.2	/	-3.7	0.4	/	0.7
N#Cc1c(NC(=O)Cn2c(=O)oc3ccccc32)oc(-c2ccccc2)c1-c1ccccc1	-7.3	2.5	6.0	1.4	-9.6	41.4*
N#CC1=C(N)N(c2ccc(F)cc2)C2=C(C1c1ccc(O)cc1)S(=O)(=O)CC2 (stereo unspecified)	35.5*	/	15.7	43.2*	-18.8	1.5
COc1ccc(Cl)c(-c2cc(C(=O)Nc3ccc(F)cc3)[nH]n2)c1	-2.7	-0.4	2.6	1.0	0.2	10.9
COc1ccc(N2Cc3ccccc3C2=O)cc1	16.5	3.2	1.9	4.7	-0.5	-0.2
